Source: ChEMBL document CHEMBL4308914, “Discovery of potent, low-absorbable sodium-dependent glucose cotransporter 1 (SGLT1) inhibitor SGL5213 for type 2 diabetes treatment” (Bioorg Med Chem, 2019)
Values belong to the compound of their own block, whether it stands above or below them.

Tests used:
[1] = target: T1, Sodium/glucose cotransporter 1 (Homo sapiens, UniProt P13866); assay: Inhibition of human SGLT1 expressed in CHOK1 cells assessed as reduction in sodium-dependent glucose uptake after 30 mins in presence of [14C]-methyl-alpha -D-glucopyranoside by microbeta counting method; format: cell-based
T1 sequence (P13866 whole entry): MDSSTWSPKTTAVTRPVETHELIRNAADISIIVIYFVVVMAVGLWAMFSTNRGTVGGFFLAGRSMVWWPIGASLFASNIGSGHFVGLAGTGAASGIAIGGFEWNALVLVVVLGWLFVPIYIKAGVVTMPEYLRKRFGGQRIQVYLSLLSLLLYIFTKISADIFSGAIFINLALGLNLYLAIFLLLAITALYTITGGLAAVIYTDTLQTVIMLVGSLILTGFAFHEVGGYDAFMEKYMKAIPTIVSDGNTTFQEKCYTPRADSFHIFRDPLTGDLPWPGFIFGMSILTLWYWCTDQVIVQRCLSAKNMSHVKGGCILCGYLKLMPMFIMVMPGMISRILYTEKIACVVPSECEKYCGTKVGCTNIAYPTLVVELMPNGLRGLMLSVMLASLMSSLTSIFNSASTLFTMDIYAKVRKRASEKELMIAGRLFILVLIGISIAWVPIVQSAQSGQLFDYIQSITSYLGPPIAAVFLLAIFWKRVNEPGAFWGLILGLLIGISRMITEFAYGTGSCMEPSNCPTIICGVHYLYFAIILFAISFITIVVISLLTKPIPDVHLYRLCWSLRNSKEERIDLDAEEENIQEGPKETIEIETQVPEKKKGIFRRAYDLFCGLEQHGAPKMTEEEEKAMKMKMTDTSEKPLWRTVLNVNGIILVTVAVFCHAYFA
In short: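 CHO-K1 cells stably expressing human SGLT1, preincubated 20 min in Na-free choline buffer (pH 7.4). Uptake buffer (140 mM NaCl, HEPES/Tris pH 7.4) with 0.1 mM methyl-α-D-glucopyranoside plus [14C] tracer and test compound, 30 min at 37 °C. Cells washed, lysed in NaOH, radioactivity counted. Choline-for-Na buffer as background. Six concentrations; IC50 vs untreated control; mean of at least two experiments.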

[2] = target: T2, Sodium/glucose cotransporter 2 (Homo sapiens, UniProt P31639); assay: Inhibition of human SGLT2 expressed in CHOK1 cells assessed as reduction in sodium-dependent glucose uptake after 1 hr in presence of [14C]-methyl-alpha -D-glucopyranoside by microbeta counting method; format: cell-based
T2 sequence (P31639 whole entry): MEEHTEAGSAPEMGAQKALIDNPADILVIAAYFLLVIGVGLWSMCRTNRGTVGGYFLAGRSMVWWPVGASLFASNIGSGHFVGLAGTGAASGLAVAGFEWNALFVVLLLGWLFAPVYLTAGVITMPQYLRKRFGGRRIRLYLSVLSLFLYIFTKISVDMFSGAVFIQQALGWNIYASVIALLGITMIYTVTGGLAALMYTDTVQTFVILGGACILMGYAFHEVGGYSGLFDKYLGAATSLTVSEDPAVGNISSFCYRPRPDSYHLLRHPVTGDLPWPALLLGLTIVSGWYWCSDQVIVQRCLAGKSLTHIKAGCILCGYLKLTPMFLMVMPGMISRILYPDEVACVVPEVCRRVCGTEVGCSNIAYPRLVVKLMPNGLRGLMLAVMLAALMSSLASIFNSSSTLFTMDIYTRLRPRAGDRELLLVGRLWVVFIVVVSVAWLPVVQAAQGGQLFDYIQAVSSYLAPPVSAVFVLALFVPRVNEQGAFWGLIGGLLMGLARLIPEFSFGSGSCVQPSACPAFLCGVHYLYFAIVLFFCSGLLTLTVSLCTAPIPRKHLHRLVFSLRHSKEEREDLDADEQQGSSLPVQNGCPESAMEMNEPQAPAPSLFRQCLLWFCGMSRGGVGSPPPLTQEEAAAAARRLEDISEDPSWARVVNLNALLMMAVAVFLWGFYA
In short: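 Human SGLT2 stably expressed in CHO-K1 cells; 20 min Na-free choline pretreatment, then Na+ uptake buffer pH 7.4 with 1 mM methyl-α-D-glucopyranoside containing [14C] label plus compound, 1 h at 37 °C. Washed, NaOH lysis, scintillation counting; Na-free buffer for background. IC50 from six concentrations relative to uninhibited uptake; mean of at least two experiments.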

[3] = Permeability of the compound at pH 7.4 by PAMPA assay; format: ADME; conditions: read-out: permeability
In short: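 PAMPA at pH 7.4: filter coated with GIT-0 lipid; donor compartment holds compound in universal buffer at 25 μM or 5 μM; permeability reported as ×10⁻⁶ cm/s.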

[4] = Drug uptake in Sprague-Dawley rat kidney at 0.3 mg/kg, iv administered as single dose after 2 hrs by LCMS analysis; format: ADME, organism-based; conditions: read-out: Drug uptake
In short: (§1)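 Fasted male SD rats given single i.v. dose in saline; animals euthanized at 2, 24 and 72 h, kidneys homogenized in purified water and unchanged drug measured by LC-MS/MS (ng/g tissue). Mean ± SD of three animals; 72 h level also expressed relative to 2 h value.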

[5] = Drug excretion in bile duct cannulated Sprague-Dawley rat urine at 0.3 mg/kg, iv administered as single dose after 24 hrs by LCMS analysis; format: ADME, organism-based; conditions: read-out: Drug excretion
In short: (§2)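 Bile duct-cannulated SD rats given single i.v. dose in saline; urine and bile collected over 24 h. Unchanged drug quantified by LC-MS/MS and expressed as cumulative % of dose; mean ± SD of three animals.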

[6] = Volume of distribution at steady sate in Sprague-Dawley rat at 0.4 mg/kg, iv; format: ADME, organism-based; conditions: in vivo, read-out: Vdss
In short: (§3)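 Fasted male SD rats, single i.v. dose in saline; tail-vein blood sampled over time, plasma analysed by LC-MS/MS. Parameters by non-compartmental analysis; mean of three animals.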

[7] = Drug uptake in Sprague-Dawley rat kidney at 0.3 mg/kg, iv administered as single dose after 24 hrs by LCMS analysis; format: ADME, organism-based; conditions: read-out: Drug uptake; in short: as §1
[8] = Drug uptake in Sprague-Dawley rat kidney at 0.3 mg/kg, iv administered as single dose after 72 hrs by LCMS analysis; format: ADME, organism-based; conditions: read-out: Drug uptake; in short: as §1
[9] = Total clearance in Sprague-Dawley rat at 0.4 mg/kg, iv; format: ADME, organism-based; conditions: in vivo; in short: as §3
[10] = Drug uptake in Sprague-Dawley rat kidney assessed as unchanged drug level at 0.3 mg/kg, iv administered as single dose after 72 hrs by LCMS analysis relative to control; format: ADME, organism-based; conditions: in vivo; in short: as §1
[11] = Oral bioavailability in Sprague-Dawley rat at 30 mg/kg; format: ADME, organism-based; conditions: in vivo
In short: (§4)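 Fasted male SD rats dosed orally in 0.5% CMC Na; tail-vein plasma sampled over time and analysed by LC-MS/MS. Non-compartmental analysis; bioavailability relative to i.v. dosing in saline; mean of three animals.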

[12] = Drug excretion in bile duct cannulated Sprague-Dawley rat bile at 0.3 mg/kg, iv administered as single dose after 24 hrs by LCMS analysis; format: ADME, organism-based; conditions: read-out: Drug excretion; in short: as §2
[13] = Cmax in Sprague-Dawley rat at 30 mg/kg, po; format: ADME, organism-based; set-up: dose 30 mg/kg, route oral; conditions: in vivo; in short: as §4
[14] = tested on: Rattus norvegicus; assay: Antidiabetic activity in Sprague-Dawley rat assessed as reduction in blood glucose AUC (0 to 2 hrs) at 1 mg/kg, po dosed just prior to sucrose loading measured up to 120 mins by sucrose tolerance test relative to control; format: functional; set-up: scale not given: the % may be the effect or the level left
[15] = tested on: Rattus norvegicus; assay: Antidiabetic activity in Sprague-Dawley rat assessed as reduction in blood glucose AUC (0 to 2 hrs) at 0.3 to 3 mg/kg, po dosed just prior to sucrose loading measured up to 120 mins by sucrose tolerance test relative to control; format: functional
[16] = Gastrointestinal toxicity in Sprague-Dawley rat assessed as induction of diarrhea at 0.3 to 3 mg/kg, po dosed just prior to sucrose loading measured up to 120 mins during sucrose tolerance test relative to control; format: organism-based; conditions: in vivo, 2 h
[17] = Half life in Sprague-Dawley rat at 0.4 mg/kg, iv; format: ADME, organism-based; conditions: in vivo; in short: as §3
[18] = tested on: Rattus norvegicus; assay: Antidiabetic activity in Sprague-Dawley rat assessed as reduction in blood glucose AUC (0 to 2 hrs) at 0.3 mg/kg, po dosed just prior to sucrose loading measured up to 120 mins by sucrose tolerance test relative to control; format: functional; set-up: scale not given: the % may be the effect or the level left
[19] = Tmax in Sprague-Dawley rat at 30 mg/kg, po; format: ADME, organism-based; conditions: in vivo; in short: as §4
[20] = tested on: Rattus norvegicus; assay: Antidiabetic activity in Sprague-Dawley rat assessed as reduction in blood glucose AUC (0 to 2 hrs) at 3 mg/kg, po dosed just prior to sucrose loading measured up to 120 mins by sucrose tolerance test relative to control; format: functional; set-up: scale not given: the % may be the effect or the level left

SMILES: Cc1cc(C)c([C@@H]2O[C@H](CO)[C@@H](O)[C@H](O)[C@H]2O)cc1Cc1ccc(/C=C/C(C)(C)C(=O)NC(C)(C)CO)cc1Cl
- IC50 [1]: 176 nM

SMILES: Cc1cc(/C=C/C(C)(C)C(=O)NC(C)(C)CO)ccc1Cc1cc([C@@H]2O[C@H](CO)[C@@H](O)[C@H](O)[C@H]2O)c(C)cc1C
- IC50 [1]: 111 nM
- IC50 [2]: 84 nM
- Papp [3]: 7.5 ×10⁻⁶ cm/s

SMILES: Cc1cc(/C=C/C(C)(C)C(=O)NC(C)(C)C(=O)NCC(C)(C)N)ccc1Cc1cc([C@@H]2O[C@H](CO)[C@@H](O)[C@H](O)[C@H]2O)c(O)cc1C(C)C
- concentration at 2 h [4]: 1060 ng/g
- dose excreted at 24 h [5]: 5.3%
- Vd [6]: 0.964 L/kg
- concentration at 24 h [7]: 83.8 ng/g
- concentration at 72 h [8]: 12.5 ng/g
- clearance [9]: 62.7 mL/min/kg
- Drug uptake [10]: 1.2%
- bioavailability [11]: 0.09%
- dose excreted at 24 h [12]: 89.8%
- Cmax [13]: 5.34 ng/mL

SMILES: COc1cc(C(C)C)c(Cc2ccc(/C=C/C(C)(C)C(=O)NC(C)(C)C(=O)NCCN(C)C)cc2)cc1[C@@H]1O[C@H](CO)[C@@H](O)[C@H](O)[C@H]1O
- concentration at 2 h [4]: 1090 ng/g
- Activity [14]: 50.8%
- Emax [15]: 50.8%
- Activity [16]: Non-Toxic
- dose excreted at 24 h [5]: 18.1%
- Vd [6]: 1.64 L/kg
- concentration at 24 h [7]: 104 ng/g
- concentration at 72 h [8]: 29.2 ng/g
- half-life [17]: 143 min
- clearance [9]: 67 mL/min/kg
- Activity [18]: 27.5%
- Drug uptake [10]: 2.7%
- Tmax [19]: 2.83 h
- bioavailability [11]: 0.17%
- Activity [20]: 45.7%
- dose excreted at 24 h [12]: 65.1%
- Cmax [13]: 1.88 ng/mL

Further compounds by falling IC50 [1], results first:

- IC50 [1]: 74 nM
- IC50 [2]: 354 nM
SMILES: COc1cc(C(C)C)c(Cc2ccc(/C=C/C(C)(C)C(=O)NC(C)(C)CO)cc2C)cc1[C@@H]1O[C@H](CO)[C@@H](O)[C@H](O)[C@H]1O

- IC50 [1]: 36 nM
- IC50 [2]: 34 nM
- Papp [3]: 1.8 ×10⁻⁶ cm/s
SMILES: COc1cc(C(C)C)c(Cc2ccc(/C=C/C(C)(C)C(=O)NC(C)(C)CO)cc2)cc1[C@@H]1O[C@H](CO)[C@@H](O)[C@H](O)[C@H]1O

- IC50 [1]: 34 nM
- IC50 [2]: 200 nM
SMILES: COc1cc(C(C)C)c(Cc2ccc(/C=C/C(C)(C)C(=O)NC(C)(C)C(=O)N3CCNCC3)cc2C)cc1[C@@H]1O[C@H](CO)[C@@H](O)[C@H](O)[C@H]1O

- IC50 [1]: 21 nM
SMILES: Cc1cc(O)c([C@@H]2O[C@H](CO)[C@@H](O)[C@H](O)[C@H]2O)cc1Cc1ccc(/C=C/C(C)(C)C(=O)NC(C)(C)CO)cc1
